How the values were obtained:
MIA PaCa-2 [1] = experiment: Cytotoxicity against human MIA PaCa2 cells after 72 hrs by MTT assay; type: functional, cell-based; details: MIA PaCa-2, 72 h
MIA PaCa-2 [2] = experiment: Cytotoxicity against human MIA PaCa2 cells after 4 hrs by MTT assay; type: functional, cell-based; details: MIA PaCa-2, 4 h
[3] = target: NAD(P)H dehydrogenase [quinone] 1 (Homo sapiens) (UniProt P15559); experiment: Inhibition of human recombinant NQO1 expressed in MIA PaCa2 cells at <10 nM after 1 hrs; type: cell-based; details: MIA PaCa-2
Sequence of NAD(P)H dehydrogenase [quinone] 1 (Homo sapiens) (P15559 whole entry): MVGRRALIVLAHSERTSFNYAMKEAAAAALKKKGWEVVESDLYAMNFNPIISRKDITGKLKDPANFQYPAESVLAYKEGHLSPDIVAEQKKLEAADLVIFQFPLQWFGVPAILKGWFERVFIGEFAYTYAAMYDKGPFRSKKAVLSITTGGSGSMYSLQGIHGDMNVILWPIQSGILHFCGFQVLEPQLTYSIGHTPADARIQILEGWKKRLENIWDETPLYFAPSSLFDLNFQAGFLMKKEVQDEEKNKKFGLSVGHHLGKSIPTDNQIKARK
How it was run: (§1)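 MIA PaCa-2 cells (1×10^6, plated the day before) exposed to indolequinone (1 nM–10 μM) in complete medium for 1 h. Cells then washed in PBS, scraped into 50 mM K phosphate pH 7.4 with 250 mM sucrose and 5 μM FAD, and sonicated on ice. NQO1 activity in sonicates measured as 0.2 mM NADH-dependent reduction of 40 μM DCPIP, read at 600 nm for 1 min at 32 °C.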

[4] = target: NAD(P)H dehydrogenase [quinone] 1 (Homo sapiens) (UniProt P15559); experiment: Inhibition of human recombinant NQO1 expressed in MIA PaCa2 cells at 10 to 100 nM after 1 hrs; type: cell-based; details: MIA PaCa-2; how it was run: as §1
[5] = target: NAD(P)H dehydrogenase [quinone] 1 (Homo sapiens) (UniProt P15559); experiment: Inhibition of human recombinant NQO1 expressed in MIA PaCa2 cells at 5000 to 10000 nM after 1 hrs; type: cell-based; details: MIA PaCa-2; how it was run: as §1

How did the IC50 (MIA PaCa-2 [1]) turn out when `O=[N+]([O-])c1ccc(O)cc1` [P-NITROPHENOL] was run?
Its IC50 is 13 µM.

What about the IC50 (MIA PaCa-2 [2]) of the same molecule?
Its IC50 is 11 µM.

With `COC1=CC(=O)c2c(c(COc3ccccn3)c(C)n2C)C1=O` as the molecule, how does the inhibition [3] read?
Its inhibition is greater than 90%.

For `Oc1ccc(F)cc1`, which IC50 (MIA PaCa-2 [1]) is on record?
Its IC50 is 13.2 µM.

And the IC50 (MIA PaCa-2 [2])?
The IC50 was 12.4 µM.

For `COC1=CC(=O)c2c(c(COc3cccnc3)c(C)n2C)C1=O`, which IC50 (MIA PaCa-2 [1]) is on record?
Its IC50 is 0.562 µM.

What about the inhibition [4] of the same molecule?
The inhibition was greater than 90%.

And the IC50 (MIA PaCa-2 [2])?
The IC50 was 0.904 µM.

Which results are given for `O=[N+]([O-])c1ccccc1O` [NITROPHENOLATE]?
IC50 (MIA PaCa-2 [1]): 16.4 µM; IC50 (MIA PaCa-2 [2]): 6.08 µM

For `Oc1cccnc1`, which IC50 (MIA PaCa-2 [1]) is on record?
The IC50 was 73.1 µM.

And the IC50 (MIA PaCa-2 [2])?
Its IC50 is 56.5 µM.

`N#Cc1ccc(O)cc1` [4-CYANOPHENOL] was tested. Which IC50 (MIA PaCa-2 [1]) did it give?
Its IC50 is 73.3 µM.

And the IC50 (MIA PaCa-2 [2])?
The IC50 was 56.8 µM.

`COC1=CC(=O)c2c(COc3ccc([N+](=O)[O-])cc3F)c(C)n(C)c2C1=O` was tested. Which IC50 (MIA PaCa-2 [1]) did it give?
Its IC50 is 0.417 µM.

What about the inhibition [4] of the same molecule?
Its inhibition is greater than 90%.

And the IC50 (MIA PaCa-2 [2])?
The IC50 was 0.529 µM.

Which IC50 (MIA PaCa-2 [1]) does the source give for `COC1=CC(=O)c2c(COc3ccccc3[N+](=O)[O-])c(C)n(C)c2C1=O` here?
The IC50 was 0.178 µM.

What about the inhibition [4] of the same molecule?
The inhibition was greater than 90%.

What about the IC50 (MIA PaCa-2 [2]) of the same molecule?
Its IC50 is 0.363 µM.

Which results are given for `COC1=CC(=O)c2c(c(COc3ccc([N+](=O)[O-])cc3)c(C)n2C)C1=O`?
IC50 (MIA PaCa-2 [1]): 0.508 µM; inhibition [4]: > 90%; IC50 (MIA PaCa-2 [2]): 0.629 µM

`O=[N+]([O-])c1ccc(O)c([N+](=O)[O-])c1` [2,4-DINITROPHENOL] was tested. Which IC50 (MIA PaCa-2 [1]) did it give?
The IC50 was 22.1 µM.

What about the IC50 (MIA PaCa-2 [2]) of the same molecule?
Its IC50 is 15.9 µM.

For `COC1=CC(=O)c2c(COc3ccc(N)cc3)c(C)n(C)c2C1=O`, which IC50 (MIA PaCa-2 [1]) is on record?
The IC50 was 0.16 µM.

And the IC50 (MIA PaCa-2 [2])?
Its IC50 is 0.504 µM.

`COC1=CC(=O)c2c(COc3ccc(F)cc3)c(C)n(C)c2C1=O` was tested. Which IC50 (MIA PaCa-2 [1]) did it give?
The IC50 was 0.493 µM.

What about the inhibition [5] of the same molecule?
The inhibition was greater than 90%.

And the IC50 (MIA PaCa-2 [2])?
Its IC50 is 0.905 µM.

Which results are given for `Oc1ccccc1` [PHENOL]?
IC50 (MIA PaCa-2 [1]): 16 µM; IC50 (MIA PaCa-2 [2]): 16.5 µM

What does the source list for `O=[N+]([O-])c1cccc(O)c1` [3-NITRO-PHENOL]?
IC50 (MIA PaCa-2 [1]): 13.9 µM; IC50 (MIA PaCa-2 [2]): 7.13 µM

With `Oc1ccc(F)cc1F` as the molecule, how does the IC50 (MIA PaCa-2 [1]) read?
Its IC50 is 20.8 µM.

What about the IC50 (MIA PaCa-2 [2]) of the same molecule?
Its IC50 is 14.8 µM.

Which results are given for `COC1=CC(=O)c2c(COc3cccnc3)c(C)n(C)c2C1=O`?
IC50 (MIA PaCa-2 [1]): 1.82 µM; IC50 (MIA PaCa-2 [2]): 2.48 µM

What does the source list for `COC1=CC(=O)c2c(COc3cccc([N+](=O)[O-])c3)c(C)n(C)c2C1=O`?
IC50 (MIA PaCa-2 [1]): 0.257 µM; inhibition [4]: > 90%; IC50 (MIA PaCa-2 [2]): 0.351 µM

Which results are given for `COC1=CC(=O)c2c(COc3c(F)cc(F)cc3F)c(C)n(C)c2C1=O`?
IC50 (MIA PaCa-2 [1]): 0.212 µM; inhibition [4]: > 90%; IC50 (MIA PaCa-2 [2]): 0.452 µM

For `COC1=CC(=O)c2c(c(COc3ccncc3)c(C)n2C)C1=O`, which IC50 (MIA PaCa-2 [1]) is on record?
The IC50 was 2.17 µM.

And the IC50 (MIA PaCa-2 [2])?
The IC50 was 2.01 µM.

Which IC50 (MIA PaCa-2 [1]) does the source give for `COC1=CC(=O)c2c(COc3ccc(C(F)(F)F)cc3)c(C)n(C)c2C1=O` here?
The IC50 was 0.311 µM.

And the inhibition [5]?
Its inhibition is greater than 90%.

What about the IC50 (MIA PaCa-2 [2]) of the same molecule?
Its IC50 is 0.496 µM.

Which results are given for `COC1=CC(=O)c2c(COc3ccncc3)c(C)n(C)c2C1=O`?
IC50 (MIA PaCa-2 [1]): 3.27 µM; inhibition [4]: > 90%; IC50 (MIA PaCa-2 [2]): 2.56 µM

What does the source list for `COC1=CC(=O)c2c(COc3ccc(C#N)cc3)c(C)n(C)c2C1=O`?
IC50 (MIA PaCa-2 [1]): 0.192 µM; IC50 (MIA PaCa-2 [2]): 0.463 µM

For `COC1=CC(=O)c2c(c(COc3ccccc3[N+](=O)[O-])c(C)n2C)C1=O`, which IC50 (MIA PaCa-2 [1]) is on record?
The IC50 was 0.104 µM.

What about the IC50 (MIA PaCa-2 [2]) of the same molecule?
The IC50 was 0.345 µM.

What does the source list for `Oc1c(F)cc(F)cc1F`?
IC50 (MIA PaCa-2 [1]): 38.1 µM; IC50 (MIA PaCa-2 [2]): 36.4 µM

How did the IC50 (MIA PaCa-2 [1]) turn out when `COC1=CC(=O)c2c(c(COc3cccc([N+](=O)[O-])c3)c(C)n2C)C1=O` was run?
Its IC50 is 0.258 µM.

What about the inhibition [4] of the same molecule?
The inhibition was greater than 90%.

What about the IC50 (MIA PaCa-2 [2]) of the same molecule?
Its IC50 is 0.352 µM.

Which results are given for `COC1=CC(=O)c2c(c(C(C)Oc3ccc([N+](=O)[O-])cc3)c(C)n2C)C1=O` (stereo not given)?
IC50 (MIA PaCa-2 [1]): 1.7 µM; IC50 (MIA PaCa-2 [2]): 1.83 µM

With `COC1=CC(=O)c2c(c(COc3c(F)cc(F)cc3F)c(C)n2C)C1=O` as the molecule, how does the IC50 (MIA PaCa-2 [1]) read?
The IC50 was 0.086 µM.

What about the IC50 (MIA PaCa-2 [2]) of the same molecule?
Its IC50 is 0.427 µM.

Which IC50 (MIA PaCa-2 [1]) does the source give for `COC1=CC(=O)c2c(COc3ccccn3)c(C)n(C)c2C1=O` here?
The IC50 was 2.39 µM.

And the inhibition [4]?
The inhibition was greater than 90%.

And the IC50 (MIA PaCa-2 [2])?
The IC50 was 9.58 µM.

Which IC50 (MIA PaCa-2 [1]) does the source give for `Oc1ccccn1` here?
The IC50 was 68.8 µM.

And the IC50 (MIA PaCa-2 [2])?
Its IC50 is 68.1 µM.

Which IC50 (MIA PaCa-2 [1]) does the source give for `Oc1ccc(C(F)(F)F)cc1` here?
The IC50 was 32.9 µM.

What about the IC50 (MIA PaCa-2 [2]) of the same molecule?
Its IC50 is 13.1 µM.

What does the source list for `Nc1ccc(O)cc1` [4-AMINOPHENOL]?
IC50 (MIA PaCa-2 [1]): 42.2 µM; IC50 (MIA PaCa-2 [2]): 42 µM

Which IC50 (MIA PaCa-2 [1]) does the source give for `Oc1ccncc1` here?
The IC50 was 17.8 µM.

And the IC50 (MIA PaCa-2 [2])?
The IC50 was 43.2 µM.

How did the IC50 (MIA PaCa-2 [1]) turn out when `COC1=CC(=O)c2c(COc3ccccc3)c(C)n(C)c2C1=O` was run?
The IC50 was 0.409 µM.

And the IC50 (MIA PaCa-2 [2])?
The IC50 was 4.56 µM.

What does the source list for `COC1=CC(=O)c2c(c(COc3ccccc3)c(C)n2C)C1=O`?
IC50 (MIA PaCa-2 [1]): 0.962 µM; IC50 (MIA PaCa-2 [2]): 1.39 µM

`COC1=CC(=O)c2c(COc3ccc(F)cc3F)c(C)n(C)c2C1=O` was tested. Which IC50 (MIA PaCa-2 [1]) did it give?
The IC50 was 0.075 µM.

And the inhibition [4]?
The inhibition was greater than 90%.

And the IC50 (MIA PaCa-2 [2])?
The IC50 was 0.255 µM.

What does the source list for `O=[N+]([O-])c1ccc(O)c(F)c1`?
IC50 (MIA PaCa-2 [1]): 19.2 µM; IC50 (MIA PaCa-2 [2]): 14.3 µM

With `COC1=CC(=O)c2c(c(COc3ccc([N+](=O)[O-])cc3F)c(C)n2C)C1=O` as the molecule, how does the IC50 (MIA PaCa-2 [1]) read?
The IC50 was 3.56 µM.

And the IC50 (MIA PaCa-2 [2])?
Its IC50 is 4.65 µM.

Which IC50 (MIA PaCa-2 [1]) does the source give for `COC1=CC(=O)c2c(COc3ccc([N+](=O)[O-])cc3)c(C)n(C)c2C1=O` here?
The IC50 was 0.355 µM.

What about the inhibition [4] of the same molecule?
The inhibition was greater than 90%.

And the IC50 (MIA PaCa-2 [2])?
The IC50 was 0.638 µM.
